Results: publication PMC3163154 (Molecular pharmaceutics, 2011)

Assays:
[1] = tested on: LNCaP cells; assay: Cytotoxicity assay; assay type: cell-based; conditions: read-out: IC50 in LNCaP cells; LNCaP (PTEN-null), 72 hours, MTT assay
[2] = tested on: DU145 cells; assay: Cytotoxicity assay; assay type: cell-based; conditions: read-out: IC50 in DU145 cells; DU145 (PTEN-wild), 72 hours, MTT assay
How it was run: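 DU145 cells were seeded at 3×10³ cells/well, a lower density than LNCaP owing to fast growth. After 24 h, test compound was added and cells were incubated 72 h at 37°C. Relative cell number was measured by MTT. IC50 was obtained by fitting a concentration-response curve.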

[3] = tested on: PI3Kβ; conditions: selectivity; cited from earlier work
[4] = tested on: LNCaP cells; assay: Androgen induced proliferation assay; assay type: cell-based; conditions: R1881-containing serum-free medium, 3 days, compared with TGX-221
How it was run: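 LNCaP cells were seeded 12 h before assay. Medium was switched to serum-free medium containing 1 nM R1881 (synthetic androgen), then test compound was added. After 72 h incubation, proliferation was read by Alamar Blue assay. Mean ± SD, n=3.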

[5] = tested on: androgen response element (ARE-LUC) reporter in LNCaP cells; assay: Androgen induced gene expression assay; assay type: cell-based; conditions: R1881 1.0 nM, 24 hours, compared with TGX-221
How it was run: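 LNCaP cells in 6-well plates were transfected the next day with 1.0 μg ARE-LUC plasmid using Lipofectamine. After 24 h, medium was changed to RPMI-1640 with 2% FBS and 1.0 nM R1881, test compound was added, and cells were incubated 24 h. Cells were PBS-washed and lysed, and luciferase activity was normalised to BCA total protein. Mean ± SD, n=3.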

[6] = tested on: LNCaP cells; assay: Cellular uptake study; assay type: cell-based; conditions: 0.5 μM, 1 hour incubation
[7] = tested on: LNCaP cells; assay: Immunostaining of LNCaP cells with biotinylated peptides; assay type: binding
How it was run: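 LNCaP cells were fixed in ice-cold acetone/methanol (1/1) for 10 min and blocked with 1% BSA for 1 h. Biotinylated peptide was applied for 1 h in TBST (0.1% Tween-20, 0.1 M Tris-Cl, pH 7.4). After washing, streptavidin-FITC was added for 20 min and nuclei were counterstained. Cells were imaged by fluorescence microscopy at 200x.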

[8] = tested on: LNCaP cells; assay: In vitro competitive receptor binding assay; assay type: cell-based; conditions: pre-incubation with Ac-KCCYSL 1 hour, then KCC-TGX 30 minutes
How it was run: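 LNCaP cells were plated at 2×10⁴ cells/well for 12 h and PBS-washed. They were pre-incubated 1 h at 37°C with the HER2-targeting peptide at the indicated concentrations, then exposed to test conjugate for 30 min. Cells were washed, freeze-thaw lysed, NaOH-hydrolysed 1 h to release parent drug, and extracted with ethyl acetate using an internal standard. Drug was quantified by LC-MS/MS and normalised to BCA protein. n=3.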

Cc1cc(C(C)Nc2ccccc2)c2nc(N3CCOCC3)cc(=O)n2c1 (stereo not shown) [TGX-221]
IC50 [1]: 1070 nM | IC50 [2]: > 100000 nM | inhibition effect on PI3Kβ over PI3Kα [3]: about 1000 fold | inhibition effect on PI3Kβ over PI3Kγ [3]: about 1000 fold | inhibition effect on PI3Kβ over PI3Kδ [3]: ~20 fold

Cc1cc(C(C)N(CCO)c2ccccc2)c2nc(N3CCOCC3)cc(=O)n2c1 (stereo not shown) [TGX-D1]
IC50 [1]: 2670 nM | IC50 [2]: > 100000 nM | inhibition of androgen-induced cell proliferation [4]: comparable effects | inhibition of androgen-induced gene expression [5]: comparable effects | cellular uptake in LNCaP cells [6]: low uptake

KCCYSL
binding on LNCaP cells (streptavidin-FITC staining) ([7]; C-terminus biotinylated peptide, 10 μM): high-affinity binding

DPRATPGSK
fluorescence on LNCaP cells (streptavidin-FITC staining) ([7]; control peptide, concentration increased to 100 μM (data not shown)): No significant fluorescence

Ac-KCCYSL
uptake by LNCaP cells after pre-incubation with the HER2-specific ligand [8]: significantly inhibited
